This is a sample that favours compounds with a hit; in the whole collection about 2.6% have one here.
Myeloid diff 2 – induction of myeloid progenitor differentiation, primary screen, cell-based, flow cytometry, MLPCN library | calls only at 10 µM | ER-HoxA9 myeloid progenitors, lysozyme-GFP differentiation | 360,000 tested, 1% active;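 active = normalized GFP-positive differentiation at or above the plate's own cutoff, the solvent-only control mean plus 3 SD; inconclusive = no clear call, values can overlap the other calls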;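 also: cells exposed to compound for four days before flow analysis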
SKN-1 block – suppressors of acrylamide-induced Pgst-4::GFP reporter in worms, primary screen, SKN-1 inhibitor project, whole organism, uHTS, GFP/RFP fluorescence ratio, strain VP596. C. elegans VP596 Pgst-4::GFP/RFP ratio, 24 h. inhibition, % at 21.8 µM. 360,000 tested, 0.49% active. AID 624304, 2012;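 active = interference check ratio from 0.5 to 1.5 plus GFP to RFP signal ratio inhibition reaching or exceeding a fixed threshold, cut at about 30% in these data, passing the limit was not always enough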
T cell HTS – modulators of CD8 T cell-vesicle binding, primary screen, mouse 2C CD8+ T cells, flow cytometry. 330,000 tested, 0.068% active. 2C CD8+ T cell-vesicle binding; active compounds read low. AID 2052, 2009. response (vesicle binding), % at 7 µM;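 active = response, share of CD8 T cells binding vesicles, and their 90th percentile fluorescence all below set limits, cut at about 80% in these data, passing the limit was not always enough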;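 also: values below 100% mean blocked vesicle binding to the CD8+ T cells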
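Incubation: binding step 1.5 h, 37 °C, antibody labelling 20 min, ice; system: murine 2C transgenic CD8+ T lymphocytes; technique: cytometric PE anti-B7-1 and Alexa647 anti-CD8 signals after 1% paraformaldehyde fixation; also added: QL9-charged Drosophila Ld/ICAM-1/B7-1 vesicles; control set: naked versus QL9-loaded vesicles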
GRK2 inh – compounds blocking aptamer binding on GRK2 – biochemical, human GRK2, bead flow cytometry, HTS, primary screen; Beta-adrenergic receptor kinase 1 (Homo sapiens), P25098; FAM-aptamer displacement from GRK2; inhibition of aptamer binding, % at 10 µM; 330,000 tested, 0.59% active; AID 488847, 2010;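 active = inhibition of aptamer binding above 40%, roughly 3 SD of noise, on plates passing a quality check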;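 also: median bead fluorescence of bound FAM aptamer so fluorescent compounds give negative values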
Rin1 Abl inh – inhibitors of Rin1-Abl protein binding, primary screen, biochemical, TR-FRET; Tyrosine-protein kinase ABL1 (Homo sapiens) + Ras and Rab interactor 1 (Homo sapiens), …; 360,000 tested, 0.4% active; AID 588664, 2011; inhibition, % at 7.35 µM; in the data active = inhibition above about 5%, passing the limit was not always enough
Target sequence (P00519 whole entry, looked up): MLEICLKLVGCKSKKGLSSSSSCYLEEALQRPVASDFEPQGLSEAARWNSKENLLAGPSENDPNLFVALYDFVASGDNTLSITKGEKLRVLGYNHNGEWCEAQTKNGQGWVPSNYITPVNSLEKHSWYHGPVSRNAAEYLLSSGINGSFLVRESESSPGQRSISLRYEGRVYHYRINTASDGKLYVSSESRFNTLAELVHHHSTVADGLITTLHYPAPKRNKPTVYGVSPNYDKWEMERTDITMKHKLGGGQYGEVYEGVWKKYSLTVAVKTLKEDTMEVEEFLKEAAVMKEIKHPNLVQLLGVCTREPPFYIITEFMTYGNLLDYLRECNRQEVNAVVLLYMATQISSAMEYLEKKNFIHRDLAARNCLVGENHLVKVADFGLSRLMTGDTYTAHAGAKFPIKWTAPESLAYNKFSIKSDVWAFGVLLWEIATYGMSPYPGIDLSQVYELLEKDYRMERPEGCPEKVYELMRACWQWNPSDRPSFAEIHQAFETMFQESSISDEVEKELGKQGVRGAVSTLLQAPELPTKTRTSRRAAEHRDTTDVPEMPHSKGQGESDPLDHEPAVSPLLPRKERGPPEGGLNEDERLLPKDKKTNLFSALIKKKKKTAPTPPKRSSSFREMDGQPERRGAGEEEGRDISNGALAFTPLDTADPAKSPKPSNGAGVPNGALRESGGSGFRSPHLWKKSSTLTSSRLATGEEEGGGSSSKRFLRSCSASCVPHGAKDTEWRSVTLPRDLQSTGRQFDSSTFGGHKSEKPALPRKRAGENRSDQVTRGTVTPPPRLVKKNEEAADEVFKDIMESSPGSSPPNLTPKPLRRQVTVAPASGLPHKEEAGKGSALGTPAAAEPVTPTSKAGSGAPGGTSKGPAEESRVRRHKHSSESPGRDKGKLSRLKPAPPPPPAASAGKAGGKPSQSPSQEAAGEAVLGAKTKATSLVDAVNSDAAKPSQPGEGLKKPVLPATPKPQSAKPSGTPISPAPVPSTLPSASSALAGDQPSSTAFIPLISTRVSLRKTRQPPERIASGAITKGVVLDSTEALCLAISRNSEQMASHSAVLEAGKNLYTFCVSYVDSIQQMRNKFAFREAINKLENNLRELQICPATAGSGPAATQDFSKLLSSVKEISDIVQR
Target sequence (Q13671 whole entry, looked up): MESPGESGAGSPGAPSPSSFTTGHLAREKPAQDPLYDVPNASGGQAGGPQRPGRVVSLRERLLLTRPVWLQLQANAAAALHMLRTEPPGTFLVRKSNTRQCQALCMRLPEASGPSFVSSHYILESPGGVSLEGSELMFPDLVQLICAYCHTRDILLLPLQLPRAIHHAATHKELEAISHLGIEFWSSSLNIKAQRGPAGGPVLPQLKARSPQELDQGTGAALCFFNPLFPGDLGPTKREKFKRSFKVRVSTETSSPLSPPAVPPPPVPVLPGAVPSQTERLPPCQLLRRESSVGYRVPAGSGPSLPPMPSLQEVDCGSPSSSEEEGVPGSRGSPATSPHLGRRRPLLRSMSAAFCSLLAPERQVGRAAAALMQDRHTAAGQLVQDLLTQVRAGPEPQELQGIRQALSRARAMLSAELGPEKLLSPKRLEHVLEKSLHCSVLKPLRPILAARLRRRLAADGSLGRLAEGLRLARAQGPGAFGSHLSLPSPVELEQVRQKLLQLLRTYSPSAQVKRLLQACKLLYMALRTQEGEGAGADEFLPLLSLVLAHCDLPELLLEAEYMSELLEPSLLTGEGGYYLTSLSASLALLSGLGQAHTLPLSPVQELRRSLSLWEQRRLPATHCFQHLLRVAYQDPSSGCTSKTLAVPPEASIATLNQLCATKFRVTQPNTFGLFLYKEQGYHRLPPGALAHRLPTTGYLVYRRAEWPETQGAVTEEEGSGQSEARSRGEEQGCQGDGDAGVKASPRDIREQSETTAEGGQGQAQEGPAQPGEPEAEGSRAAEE
Rce1 inhib – yeast Rce1p protease inhibitors, primary screen, biochemical, fluorescence, cell-free homogeneous | CAAX prenyl protease 2 (Saccharomyces cerevisiae (strain ATCC 204508 / S288c)), Q03530 | yeast membranes, quenched prenylated peptide cleavage fluorescence | calls only | 290,000 tested, 0.27% active | AID 2563, 2010;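 active = fall in fluorescence gain of 50% or more versus controls, with final raw signal at or below 3038400; inconclusive = same 50% fall but final raw signal above 3038400; inactive = fall in fluorescence gain under 50%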;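 also: plate controls were neutral control wells for no effect and wells lacking membranes for full effect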
Rin1 Abl conf – Rin1-Abl binding inhibitor retest, confirmation, biochemical, TR-FRET. shares compounds with Rin1 Abl inh. purified proteins. inhibition, % at 7.35 µM. 1,300 tested, 49% active. AID 602124, 2011
GFP quencher – GFP fluorescence inhibitors and quenchers, artefact control for Rin1-Abl interaction inhibitor project, biochemical | 1,300 tested, 8.5% active | inhibitors/quenchers counterscreen | AID 602125, 2011 | inhibition, % at 6.75 µM | shares compounds with Rin1 Abl inh;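 also: ABL1-eGFP fusion protein alone without its partner RIN1-SBP; 0% = protein with vehicle and 100% = wells lacking protein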
GFP quench dose – GFP fluorescence inhibitors and quenchers, dose response, artefact control for Rin1-Abl interaction inhibitor project, biochemical | shares compounds with Rin1 Abl inh | GFP fluorescence interference/quenching counterscreen | IC50, µM | 230 tested, under 10 active | AID 602182, 2012; call rule not given here;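 also: ABL1-eGFP fusion protein alone without its RIN1 binding partner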
* = called active by the depositor; i = inactive; ? = inconclusive; nt = no result given; + = active, no number. Rule as the data show it, unless noted: active = inhibition above about 6.5%; inactive = the rest.

SMILES | Myeloid diff 2 | SKN-1 block | T cell HTS | GRK2 inh | Rin1 Abl inh | Rce1 inhib | Rin1 Abl conf | GFP quencher | others
O=C(COC(=O)Cc1ccccc1F)NCc1ccccc1Cl | i | 3 | nt | nt | 3 | nt | nt | nt
Nc1nccnc1C(=O)OCC(=O)NNC(=O)c1ccccc1 | nt | 22 | 678 | 3 | 8.2* | i | 0 | 2
COc1ccc(C(C[N+](=O)[O-])c2c(C)[nH]n(-c3ccccc3)c2=O)cc1 (centres undefined) | i | -1 | 579 | 2 | 11* | i | 6.6* | -2
COc1ccc(Nc2nc(-c3cccc([N+](=O)[O-])c3)nc3ccccc23)cc1 | i | 10 | 168 | 0 | 5.7* | i | -1 | 0
CCCCC(=O)C1CCN(Cc2ccccc2)CC1 | i | 15 | 280 | 0 | 11* | i | 17* | 0 | GFP quench dose=>68
OCC[C@@H]1C[C@H](O)[C@@H](O)[C@]2(OCc3ccc4ccccc4c32)O1 | i | 0 | nt | nt | 0 | nt | nt | nt
Cc1ccccc1NC(=O)Nc1ccc(C(F)(F)F)cc1 | i | 3 | 234 | 7 | 9.0* | i | -1 | 0
Cc1ccc(N)c([N+](=O)[O-])c1 | i | 7 | 381 | 0 | -8 | nt | nt | nt
CC(=O)Oc1ccc(/C=C2/C(=O)N(c3ccccc3)N=C2C)cc1 | i | 8 | 222 | 0 | 11* | i | -2 | 0
NS(=O)(=O)c1ccc(N/N=C/c2ccc(O)c(O)c2O)c([N+](=O)[O-])c1 | i | 4 | nt | nt | 40* | nt | 46* | 30*
C/C(=N\OC(=O)Nc1ccccc1)c1ccc(C)cc1 | i | 10 | 449 | 1 | 6.4* | i | -1 | 0
CC(=O)OCC(=O)C1(O)CCC2C3CC(C)C4=CC(=O)C=CC4(C)C3=CCC21C (centres undefined) | i | 7 | nt | nt | -1 | nt | nt | nt
c1ccc(-c2nnc(-c3ccccc3)c(-c3c[nH]c4ccccc34)n2)cc1 | i | 6 | 283 | 0 | 2 | i | nt | nt
Cc1ccc(NC(=O)CSc2nc3c(c(=O)n(C)c(=O)n3C)n2C)cc1 | i | 10 | 492 | 0 | 6.8* | i | 0 | -4
CC12CN3CC(C)(CN(C1)C3c1ccccc1F)C2 (centres undefined) | i | -4 | 314 | 0 | 6.1* | i | -3 | -1
C=CCNC(=S)NNC(=O)C(CCC(C)C)CC(C)O (centres undefined) | i | 15 | 434 | 0 | 0 | i | nt | nt
CCC(=O)OCc1c(C(F)(F)F)nn(C)c1Sc1ccc(Cl)cc1 | i | -20 | 593 | 0 | -1 | i | nt | nt
Cc1cccc(C(=O)OCC(=O)Nc2c(C)n(C)n(-c3ccccc3)c2=O)c1O | i | -8 | 267 | 0 | 1 | nt | nt | nt
CC(Sc1nnc(-c2ccccc2F)o1)C(=O)Nc1ccc(N2CCOCC2)cc1 (centres undefined) | i | -27 | nt | nt | 1 | nt | nt | nt
CCN(CC)CCCNC(=O)CNC(=O)c1nn(-c2ccc(OC)cc2)c(=O)c2ccccc12 | i | -5 | 288 | 0 | -2 | i | nt | nt
CCOC(=O)CCCCCC(=O)Nc1ccc2c(c1)C(=O)N([C@H](C)CO)C[C@H](C)[C@@H](CN(C)S(C)(=O)=O)OCCCC[C@@H](C)O2 | i | 1 | nt | nt | 10* | nt | 14* | -1
CCOc1ccc(CN(C)C(=O)CCNC(=O)c2ccco2)cc1 | i | 5 | 396 | 0 | 8.6* | nt | -1 | 1
COC(=O)c1cc(O)c(O)c(O)c1 | i | 5 | 591 | 5 | 18* | i | 17* | 4
CCN(CC)c1nc2c3c(nc4c(c3c1C#N)CC(=O)N4c1ccc(Cl)cc1)NC(C)=N2 | i | 29 | 161 | 0 | 15* | i | 14* | 3
Cc1cc(C)c(CN2CCN(C(=O)CC[C@H]3O[C@@H](n4cnc5c(NC(=O)c6ccccc6)ncnc54)[C@H](O)[C@@H]3O)CC2)c(C)c1 | i | -21 | nt | nt | 2 | nt | nt | nt
SMILES | Myeloid diff 2 | SKN-1 block | T cell HTS | GRK2 inh | Rin1 Abl inh | Rce1 inhib | Rin1 Abl conf | GFP quencher | others
COc1ccc(C2/C(=C(/O)c3ccc(C)cc3)C(=O)C(=O)N2C)cc1 (centres undefined) | i | -22 | 189 | 4 | 0 | i | nt | nt
CC(=O)c1cccc(N(CC(=O)NC2CCCC2)C(=O)c2ccc(C)s2)c1 | i | -4 | 322 | 0 | 7.5* | i | -1 | -1
CCSc1nnc(NC(=O)CSc2nc3c(c(=O)n2C)SC(C)C3)s1 (centres undefined) | i | 2 | 337 | 0 | 9.5* | i | -3 | 1
CC1(c2nnc(-c3ccncc3)o2)CC(c2ccc(F)cc2)=NO1 (centres undefined) | i | -11 | 397 | 2 | 43* | i | 42* | -1 | GFP quench dose=>68
COCCn1c(SCC(=O)Nc2ccc3c(c2)OCCO3)nc2ccccc2c1=O | i | 1 | nt | nt | 7.0* | nt | -1 | -1
O=C(CCN1C(=O)/C(=C\c2cccs2)SC1=S)Nc1ccc(C(=O)O)cc1 | i | 13 | 190 | 1 | 1 | i | nt | nt
Nc1c(-c2cccs2)nc2ccccn12 | i | 7 | nt | nt | 0 | nt | nt | nt
O=C(NCC(Cl)c1ccc2ccccc2c1)c1c(F)cccc1F (centres undefined) | i | 10 | 84 | 0 | 1 | i | nt | nt
Cc1ccc(Nc2nc(N)nc(CSc3nnc(-c4ccncc4)o3)n2)cc1 | i | 46* | 276 | 22 | 9.6* | nt | 10* | 0
CC1CCCN(S(=O)(=O)c2cc(C(=O)NCCc3ccc(S(N)(=O)=O)cc3)ccc2Cl)C1 (centres undefined) | i | -9 | nt | nt | -3 | nt | nt | nt

Screening data (PubChem BioAssay)
